Screening results deposited in PubChem BioAssay by several laboratories.
Fh CTSL1 inh: Fasciola hepatica cathepsin L1 inhibitors, primary screen, counter-screen for PFM18AAP inhibitor project, biochemical, QFRET, fluorogenic peptide substrate; recombinant F. hepatica cathepsin L1, Z-Leu-Arg-MCA fluorescence; inhibition, % at 5.96 µM; actives 0.49% (n = 300,000);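 active means inhibition above the mean of all tested compounds plus 3 SD, set per screening campaign, cut at about 17% in these data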;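 further: 0% = plate median of test compound wells and 100% = 1 µM Z-Phe-Ala-diazomethylketone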
MT1-MMP act inh: blockers of MT1-MMP proenzyme processing, primary screen, HT1080 RFP-PRO-GFP cells, GFP/RFP fluorescence; actives 0.061% (n = 360,000); GFP/RFP ratio fluorescence, overnight; percent of plate control window, DMSO zero; AID 651647, 2012; GFP/RFP ratio change, % at 20 µM;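 active means GFP/RFP ratio change of at least 30% with cell ATP level not reduced by more than half and red fluorescence within 50% of control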
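Assay system – RFP-PRO-GFP reporter HT1080 cells · Compound dosing – single dose of 20 µM compound, 1% DMSO final · Incubation – overnight compound exposure at 37 °C · Measure – GFP/RFP fluorescence ratio · Benchmarks – DMSO wells and RFP-L50D-GFP cells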
CendR NRP1 mod: modulators of CendR peptide binding to NRP-1, primary screen, biochemical, fluorescence polarization, uHTS; FAM-RPARPAR peptide binding to NRP-1; Neuropilin-1 (Homo sapiens), O14786; inhibition, % at 25 µM; actives 0.85% (n = 360,000);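 active means inhibition or corrected inhibition above about 18%, plus a signal ratio from 0.5 to 1.5, limit read from the data, passing the limit was not always enough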
DAGLB inh: DAGLB lipase inhibitors, primary screen, biochemical, fluorescence, HTS; inhibition, % at 5.17 µM; Diacylglycerol lipase-beta (Homo sapiens), Q8NCG7; actives 0.059% (n = 340,000); HEK293T DAGLB membrane lysate, EnzChek fluorogenic substrate; in the data active means inhibition above about 34%;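 further: 0% = enzyme with vehicle and 100% = wells lacking enzyme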
UCH37 inh: inhibitors of human UCH37 deubiquitinase, primary screen, biochemical, Ub-AMC cleavage, fluorescence; Ubiquitin carboxyl-terminal hydrolase isozyme L5 (Homo sapiens), Q9Y5K5; purified proteasome/UCH37; inhibition, % (no concentration beside the values); actives 0.33% (n = 330,000); AID 588478, 2011;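 active means mean inhibition over replicate wells above about 20%, limit read from the data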;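 further: 0% = compound-free wells with enzyme and 100% = wells lacking proteasome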
Target sequence (Q9Y5K5 whole entry, looked up): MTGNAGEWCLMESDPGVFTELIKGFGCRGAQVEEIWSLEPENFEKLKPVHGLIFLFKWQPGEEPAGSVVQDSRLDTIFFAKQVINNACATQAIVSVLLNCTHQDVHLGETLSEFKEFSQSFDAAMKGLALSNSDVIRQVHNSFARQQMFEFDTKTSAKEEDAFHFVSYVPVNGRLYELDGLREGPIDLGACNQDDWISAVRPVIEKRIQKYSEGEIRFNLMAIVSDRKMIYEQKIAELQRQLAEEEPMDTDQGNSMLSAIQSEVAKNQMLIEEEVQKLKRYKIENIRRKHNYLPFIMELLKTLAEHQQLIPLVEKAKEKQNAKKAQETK
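Schedule: 30 min plus 25 min, room temperature / Material: human UCH37 within purified proteasomes / Technique: AMC fluorescence intensity at 355/460 nm / Buffer or medium: pH 7.4 Tris-HCl (50 mM) with ovalbumin, ATP-MgCl2, DTT / Controls: wells without proteasome as full block, compound-free enzyme plus substrate as uninhibited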
* = called active by the depositor. Hits are enriched below; roughly 1.5% of the tested compounds scored in any of these assays.

Results for N#Cc1nc(-c2ccco2)oc1NCc1ccc(F)cc1 ?
Fh CTSL1 inh: 5; MT1-MMP act inh: 4; CendR NRP1 mod: 23*; DAGLB inh: 1; UCH37 inh: -5

How did CC(=NNC(=O)COc1ccccc1)c1ccc(O)cc1 do in these assays?
UCH37 inh: -1

How did Cc1ccc(N)c([N+](=O)[O-])c1 do in these assays?
MT1-MMP act inh: -2; CendR NRP1 mod: -5; DAGLB inh: 3; UCH37 inh: 8

What do the screens show for `CCCNC(=O)OC[C@H]1O[C@H](CCON=C[C@@H](OC)[C@H](C)/C=C/CC(=O)OC)C=C[C@@H]1Oc1ccc(OC)cc1`?
UCH37 inh: 3

Results for COc1ccc(C=NNC(=O)c2cccc(Br)c2)cc1Cn1cc(Cl)cn1 ?
UCH37 inh: 3

What do the screens show for `Cc1ccc(-c2nnc(Nc3ccc4c(c3)OCO4)c3ccccc23)cc1S(=O)(=O)NC(C)C`?
Fh CTSL1 inh: 4; MT1-MMP act inh: -11; CendR NRP1 mod: 28*; DAGLB inh: 2

How did NC(=O)c1c(NC(=O)C(=O)N2CCOCC2)sc2c1CCCC2 do in these assays?
Fh CTSL1 inh: 4; MT1-MMP act inh: 2; CendR NRP1 mod: 32*; DAGLB inh: -2; UCH37 inh: 7

How did O=C(Nc1ccc(N2CCOCC2)cc1)c1cc(-n2cnnc2)ccc1Cl do in these assays?
Fh CTSL1 inh: 1; MT1-MMP act inh: -6; CendR NRP1 mod: 26*; DAGLB inh: 2; UCH37 inh: 3

How did COc1ccc(C(N)c2nccc3cc(OC)c(OC)cc23)cc1OC (stereo not drawn) do in these assays?
Fh CTSL1 inh: 26*; MT1-MMP act inh: -6; CendR NRP1 mod: -11; DAGLB inh: 0; UCH37 inh: -2

Results for Cc1ccc(S(=O)(=O)N2c3ccc(S(N)(=O)=O)cc3CC2C)cc1 (stereo not drawn) ?
Fh CTSL1 inh: 1; MT1-MMP act inh: 1; CendR NRP1 mod: 22*; DAGLB inh: -2; UCH37 inh: 5

How did Cc1ccc(NS(=O)(=O)Cc2ccccc2)nc1 do in these assays?
Fh CTSL1 inh: 1; MT1-MMP act inh: 1; CendR NRP1 mod: 26*; DAGLB inh: -1; UCH37 inh: -77

Results for Cc1ccccc1NC(=O)c1cccc(NC(=O)CCC(=O)O)c1 ?
Fh CTSL1 inh: -3; MT1-MMP act inh: -3; CendR NRP1 mod: 23*; DAGLB inh: -2; UCH37 inh: 5

What do the screens show for `CC(c1ccccc1)N1C(=O)c2cccnc2C1=O` (stereo not drawn)?
Fh CTSL1 inh: 0; MT1-MMP act inh: 3; CendR NRP1 mod: 11; DAGLB inh: 4; UCH37 inh: 4

How did CCOC(=O)C1=C(N)Oc2cc(O)ccc2C1c1cccnc1 (stereo not drawn) do in these assays?
Fh CTSL1 inh: -1; MT1-MMP act inh: -5; CendR NRP1 mod: -4; DAGLB inh: 4; UCH37 inh: 4

Results for COc1cc(C=NNC(=O)C(N)=O)cc(OC)c1O ?
UCH37 inh: 11

How did Oc1ccccc1-c1cc(-c2ccccc2)n[nH]1 do in these assays?
MT1-MMP act inh: 7; CendR NRP1 mod: -8; DAGLB inh: -2; UCH37 inh: 1

How did COc1ccc(C=NNC(=O)c2sccc2OCc2ccc(F)cc2)cc1OC do in these assays?
UCH37 inh: -5

Results for CCn1c(/C=C/Nc2ccccc2)[n+](CC)c2ccc(Cl)cc21 ?
Fh CTSL1 inh: 9; MT1-MMP act inh: -1; CendR NRP1 mod: -12; DAGLB inh: 0; UCH37 inh: 15

What do the screens show for `CN(C)CCCNC(=O)CCc1nc2ccccc2c(=O)[nH]1`?
Fh CTSL1 inh: 3; MT1-MMP act inh: -1; CendR NRP1 mod: 5; DAGLB inh: -1; UCH37 inh: 20*
